Data taken from ChEMBL document CHEMBL5678817, “FTBMT, a Novel and Selective GPR52 Agonist, Demonstrates Antipsychotic-Like and Procognitive Effects in Rodents, Revealing a Potential Therapeutic Agent for Schizophrenia” (J Pharmacol Exp Ther, 2017).
Calls of active or inactive are those of the source. No cut-off for these calls is given here.

Tests used:
[1] = biological target: Vasopressin V1a receptor (Homo sapiens) (UniProt P37288); test: Inhibition of Vasopressin V1A receptor (unknown origin) at 10 uM relative to control
Vasopressin V1a receptor (Homo sapiens), sequence (P37288 whole entry, looked up): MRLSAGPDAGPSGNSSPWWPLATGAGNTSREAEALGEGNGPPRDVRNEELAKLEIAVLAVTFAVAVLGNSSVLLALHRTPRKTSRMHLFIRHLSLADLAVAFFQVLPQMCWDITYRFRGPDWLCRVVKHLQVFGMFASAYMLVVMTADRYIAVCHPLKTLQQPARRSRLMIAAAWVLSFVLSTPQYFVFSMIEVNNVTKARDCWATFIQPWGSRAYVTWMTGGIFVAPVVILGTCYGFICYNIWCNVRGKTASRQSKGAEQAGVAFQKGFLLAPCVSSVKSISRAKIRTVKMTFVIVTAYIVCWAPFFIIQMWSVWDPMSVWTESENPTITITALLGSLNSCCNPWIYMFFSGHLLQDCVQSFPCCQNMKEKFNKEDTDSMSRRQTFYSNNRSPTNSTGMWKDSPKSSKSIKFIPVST
How it was run: (§1)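 Binding and enzyme panel run by an outside contractor against receptors, ion channels and enzymes. Each assay used a single 10 μM test concentration, and results are expressed as percent inhibition. A negative value means stimulation of receptor activity or activation of enzyme activity.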

Mus musculus [2] = test: Antipsychotic activity in GPR52 knockout ICR mouse assessed as inhibition of MK-801-induced hyperactivity at 30 mg/kg, po pretreated with compound for 1 hr followed by MK-801 addition and measured after 90 mins; format: functional, organism-based; details: time 150.0 min
[3] = biological target: G-protein coupled receptor 52 (Mus musculus, UniProt P0C5J4); test: Agonist activity at mouse GPR52 expressed in CHO cells assessed as increase in intracellular cAMP level incubated for 30 mins by Alphascreen assay; format: functional, cell-based
G-protein coupled receptor 52, sequence (P0C5J4 whole entry): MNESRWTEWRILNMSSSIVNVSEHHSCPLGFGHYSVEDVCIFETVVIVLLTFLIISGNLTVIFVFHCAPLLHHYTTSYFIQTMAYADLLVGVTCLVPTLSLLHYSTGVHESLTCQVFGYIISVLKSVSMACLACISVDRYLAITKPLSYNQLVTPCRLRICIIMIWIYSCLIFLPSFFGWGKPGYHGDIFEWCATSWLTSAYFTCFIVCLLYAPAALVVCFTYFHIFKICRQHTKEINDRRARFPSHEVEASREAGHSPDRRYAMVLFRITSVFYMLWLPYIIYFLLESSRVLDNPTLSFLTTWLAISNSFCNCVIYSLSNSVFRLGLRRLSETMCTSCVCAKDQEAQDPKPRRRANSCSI
How it was run: (§2)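 CHO cells stably expressing human, mouse or rat GPR52, plus naïve CHO cells, at 10,000 cells/well. Stimulated in cAMP assay buffer for 30 min at 37 °C. Intracellular cAMP read by AlphaScreen.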

[4] = biological target: Phosphodiesterase 3 (Homo sapiens) (UniProt Q14432+Q13370); test: Inhibition of PDE3 (unknown origin) at 10 uM relative to control; format: protein assay
How it was run: (§3)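 Enzyme activity assays from the same 98-target biochemical panel. Single test concentration of 10 µM. Read-out is % inhibition of enzyme activity relative to control; negative percentages indicate activation of the enzyme.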

[5] = biological target: Growth hormone secretagogue receptor type 1 (Homo sapiens) (UniProt Q92847); test: Inhibition of Growth hormone secretagogue receptor (unknown origin) at 10 uM relative to control
Growth hormone secretagogue receptor type 1 (Homo sapiens), sequence (Q92847 whole entry): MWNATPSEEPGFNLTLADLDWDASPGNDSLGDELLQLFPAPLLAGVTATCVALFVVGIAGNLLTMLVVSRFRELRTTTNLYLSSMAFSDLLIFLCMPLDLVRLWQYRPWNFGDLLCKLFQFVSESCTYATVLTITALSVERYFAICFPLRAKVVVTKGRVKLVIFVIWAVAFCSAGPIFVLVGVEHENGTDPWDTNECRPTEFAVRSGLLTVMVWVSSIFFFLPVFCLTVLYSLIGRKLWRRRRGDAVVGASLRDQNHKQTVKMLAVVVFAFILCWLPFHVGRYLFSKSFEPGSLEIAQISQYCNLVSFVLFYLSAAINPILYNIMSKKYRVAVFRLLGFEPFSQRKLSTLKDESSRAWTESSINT
How it was run: (§4)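 Part of a 98-target external biochemical selectivity panel that used radioligand/receptor binding-type assays. Compound tested once at 10 µM. Results are reported as % inhibition versus control; negative values mean stimulation of receptor activity.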

Homo sapiens [6] = organism: Homo sapiens; test: Inhibition of KATP (unknown origin) at 10 uM relative to control; how it was run: as §4
Mus musculus [7] = test: Pro-cognitive activity in C57BL/6N mouse assessed as increase in Arc gene expression in hippocampus at 3 to 30 mg/kg, po […]; format: functional, organism-based; details: dose 3-30 mg/kg
Homo sapiens [8] = organism: Homo sapiens; test: Inhibition of Imidazoline I2 receptor (unknown origin) at 10 uM relative to control; how it was run: as §4
[9] = biological target: D(1A) dopamine receptor (Homo sapiens) (UniProt P21728); test: Inhibition of Dopamine D1 receptor (unknown origin) at 10 uM relative to control
D(1A) dopamine receptor (Homo sapiens), sequence (P21728 whole entry): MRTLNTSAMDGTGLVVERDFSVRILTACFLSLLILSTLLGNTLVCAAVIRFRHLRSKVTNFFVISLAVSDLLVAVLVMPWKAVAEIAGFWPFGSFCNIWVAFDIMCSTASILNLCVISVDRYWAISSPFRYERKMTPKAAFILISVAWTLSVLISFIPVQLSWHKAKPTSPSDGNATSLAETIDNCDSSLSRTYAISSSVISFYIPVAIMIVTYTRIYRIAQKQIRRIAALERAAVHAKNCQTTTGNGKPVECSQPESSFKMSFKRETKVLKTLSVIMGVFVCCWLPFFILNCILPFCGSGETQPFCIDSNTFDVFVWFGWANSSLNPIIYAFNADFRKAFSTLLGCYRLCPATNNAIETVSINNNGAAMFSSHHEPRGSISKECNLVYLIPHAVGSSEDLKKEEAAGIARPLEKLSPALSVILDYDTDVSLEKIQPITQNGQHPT
How it was run: (§5)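 Single-point screen at 10 μM across receptor, ion channel and enzyme binding or activity assays. Expressed as percent inhibition versus control; negative values denote stimulation.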

[10] = biological target: Androgen receptor (Homo sapiens) (UniProt P10275); test: Inhibition of Androgen receptor (unknown origin) at 10 uM relative to control; how it was run: as §5
Androgen receptor (Homo sapiens), sequence (P10275 whole entry): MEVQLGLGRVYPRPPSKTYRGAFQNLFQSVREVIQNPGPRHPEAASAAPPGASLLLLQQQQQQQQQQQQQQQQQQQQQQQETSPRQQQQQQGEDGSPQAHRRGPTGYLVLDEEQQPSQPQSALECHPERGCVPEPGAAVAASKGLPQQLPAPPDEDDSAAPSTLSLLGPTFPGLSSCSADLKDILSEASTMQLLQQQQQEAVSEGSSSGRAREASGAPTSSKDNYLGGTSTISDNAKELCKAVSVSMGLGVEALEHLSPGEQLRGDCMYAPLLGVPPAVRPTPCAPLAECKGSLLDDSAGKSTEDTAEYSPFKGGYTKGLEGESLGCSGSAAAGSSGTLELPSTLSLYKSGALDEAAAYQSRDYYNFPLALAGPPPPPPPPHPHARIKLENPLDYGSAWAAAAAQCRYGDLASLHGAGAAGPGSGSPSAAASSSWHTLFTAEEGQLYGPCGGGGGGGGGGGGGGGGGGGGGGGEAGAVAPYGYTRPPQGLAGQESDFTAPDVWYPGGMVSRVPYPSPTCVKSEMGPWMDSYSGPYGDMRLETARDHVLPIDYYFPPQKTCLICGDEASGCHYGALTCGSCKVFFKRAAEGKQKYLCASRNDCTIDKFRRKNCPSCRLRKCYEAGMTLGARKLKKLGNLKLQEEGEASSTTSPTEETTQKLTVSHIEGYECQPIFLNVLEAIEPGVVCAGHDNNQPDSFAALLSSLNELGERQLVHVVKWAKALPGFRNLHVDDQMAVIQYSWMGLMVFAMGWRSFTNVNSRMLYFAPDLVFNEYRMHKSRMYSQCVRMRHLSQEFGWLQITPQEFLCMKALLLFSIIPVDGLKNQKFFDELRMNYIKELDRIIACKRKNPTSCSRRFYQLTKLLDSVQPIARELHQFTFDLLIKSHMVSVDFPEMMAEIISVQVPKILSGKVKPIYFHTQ

[11] = biological target: Coagulation factor X (Homo sapiens) (UniProt P00742); test: Inhibition of factor Xa (unknown origin) at 10 uM relative to control; how it was run: as §1
Coagulation factor X (Homo sapiens), sequence (P00742 41-179 limits assumed): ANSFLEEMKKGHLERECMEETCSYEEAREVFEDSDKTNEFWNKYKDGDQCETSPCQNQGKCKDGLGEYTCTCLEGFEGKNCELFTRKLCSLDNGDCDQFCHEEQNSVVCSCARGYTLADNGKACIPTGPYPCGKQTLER
Coagulation factor X (Homo sapiens), sequence (P00742 235-488 limits assumed): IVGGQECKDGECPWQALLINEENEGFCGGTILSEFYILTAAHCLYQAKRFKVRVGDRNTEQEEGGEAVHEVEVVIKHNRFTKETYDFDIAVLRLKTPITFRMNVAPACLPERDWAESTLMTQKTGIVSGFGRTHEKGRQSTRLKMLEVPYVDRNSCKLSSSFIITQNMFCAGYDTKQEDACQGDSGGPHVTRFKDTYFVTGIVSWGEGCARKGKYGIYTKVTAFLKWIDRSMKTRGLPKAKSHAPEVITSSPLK

[12] = biological target: Alpha-2B adrenergic receptor (Homo sapiens) (UniProt P18089); test: Inhibition of Adrenergic alpha2B receptor (unknown origin) at 10 uM relative to control; how it was run: as §5
Alpha-2B adrenergic receptor (Homo sapiens), sequence (P18089 whole entry): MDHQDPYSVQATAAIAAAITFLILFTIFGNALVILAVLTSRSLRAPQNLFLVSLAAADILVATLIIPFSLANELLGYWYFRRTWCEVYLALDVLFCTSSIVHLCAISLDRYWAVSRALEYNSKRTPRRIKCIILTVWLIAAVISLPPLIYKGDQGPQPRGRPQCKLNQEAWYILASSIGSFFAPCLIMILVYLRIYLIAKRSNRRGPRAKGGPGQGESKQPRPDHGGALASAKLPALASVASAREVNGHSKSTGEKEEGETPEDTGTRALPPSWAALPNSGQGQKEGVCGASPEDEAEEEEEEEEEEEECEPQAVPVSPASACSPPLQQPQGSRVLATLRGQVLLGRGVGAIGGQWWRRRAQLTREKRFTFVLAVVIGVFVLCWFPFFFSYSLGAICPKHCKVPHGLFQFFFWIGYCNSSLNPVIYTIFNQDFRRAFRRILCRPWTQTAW

Mus musculus [13] = test: Antipsychotic activity in GPR52 knockout mouse assessed as increase in phosphorylated CREB level in striatum at 30 mg/kg, po incubated for 60 mins by ELISA analysis; format: functional, organism-based
[14] = biological target: 3-oxo-5-alpha-steroid 4-dehydrogenase 1 (Homo sapiens) (UniProt P18405); test: Inhibition of Steroid 5alpha-reductase 1 (unknown origin) at 10 uM relative to control; how it was run: as §1
3-oxo-5-alpha-steroid 4-dehydrogenase 1 (Homo sapiens), sequence (P18405 whole entry): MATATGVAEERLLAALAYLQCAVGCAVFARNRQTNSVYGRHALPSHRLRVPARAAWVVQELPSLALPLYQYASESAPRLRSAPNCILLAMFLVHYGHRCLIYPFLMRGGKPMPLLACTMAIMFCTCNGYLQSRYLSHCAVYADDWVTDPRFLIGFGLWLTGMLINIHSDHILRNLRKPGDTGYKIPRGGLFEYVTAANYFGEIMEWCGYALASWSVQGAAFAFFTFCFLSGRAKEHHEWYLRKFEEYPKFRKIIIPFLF

[15] = biological target: MAO-B (amine oxidase [flavin-containing] B) (Homo sapiens, UniProt P27338); test: Inhibition of MAO-B (unknown origin) at 10 uM relative to control; how it was run: as §3
[16] = biological target: Progesterone receptor (Homo sapiens) (UniProt P06401); test: Inhibition of Progesterone receptor (unknown origin) at 10 uM relative to control; how it was run: as §4
Mus musculus [17] = test: Antipsychotic activity in C57BL/6N mouse assessed as increase in c-fos positive cells in frontal cortex at 30 mg/kg, po measured for 2 hrs by immunohistochemistry analysis; format: functional, organism-based
[18] = biological target: T1, G protein-coupled receptor 52 (Rattus norvegicus) (UniProt A0A8I5ZQK1); test: Agonist activity at rat GPR52 expressed in CHO cells assessed as increase in intracellular cAMP level upto 10 uM incubated for 30 mins by Alphascreen assay; format: cell-based; how it was run: as §2
T1 sequence (A0A8I5ZQK1 as listed by the source): as the sequence (P0C5J4 whole entry) above, with M14V, E250D, E333Q, A342G, Q348R counted along it

Homo sapiens [19] = organism: Homo sapiens; test: Inhibition of Sodium channel Site 2 (unknown origin) at 10 uM relative to control; how it was run: as §1
[20] = biological target: Cannabinoid receptor 1 (Homo sapiens) (UniProt P21554); test: Inhibition of CB1 receptor (unknown origin) at 10 uM relative to control; how it was run: as §5
Rattus norvegicus = test: Pro-cognitive activity in Long-Evans rat assessed as discrimination index at 3 to 10 mg/kg, po measured after 3 mins by NORT test; format: functional, organism-based; details: dose 3-10 mg/kg
How it was run: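 Male Long-Evans rats (7 weeks) were habituated to a 40 × 40 × 50 cm box for 10 min. The acquisition trial was 3 min with two identical objects. Oral dosing at 3 or 10 mg/kg followed immediately after acquisition. The 3-min retention trial, with one familiar and one novel object, ran 48 h later. Exploration was hand-scored by a blinded scorer, and NDI = novel/total × 100. n = 10.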

[21] = biological target: GABA-A receptor; anion channel (Homo sapiens) (UniProt P14867+P47870+P18507+P28472+P48169+Q99928+Q9UN88+P34903+O00591+O14764+Q8N1C3+P18505+P78334+P47869+P31644+Q16445); test: Inhibition of GABA receptor (unknown origin) at 10 uM relative to control; format: protein-complex assay; how it was run: as §4
Mus musculus [22] = test: Antipsychotic activity in C57BL/6N mouse assessed as increase in c-fos positive cells in dorsomedial striatum at 30 mg/kg, po measured for 2 hrs by immunohistochemistry analysis; format: functional, organism-based
[23] = biological target: T1, G protein-coupled receptor 52 (Rattus norvegicus); test: Agonist activity at GPR52 in rat Striatal neuron assessed as increase in c-fos mRNA expression by RT-PCR analysis; format: cell-based; details: filed as agonist
How it was run: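 Rat primary striatal neurons (E18–19), used at DIV 13–16. Treated in HBSS with 5 mM HEPES pH 7.5 and 0.5% fatty-acid-free BSA for 15 or 60 min at 37 °C. Cells were homogenized in RLT buffer and IEG mRNA was quantified by qPCR using absolute or ΔΔCt relative quantification.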

[24] = biological target: Beta-2 adrenergic receptor (Homo sapiens) (UniProt P07550); test: Inhibition of Adrenergic beta2 receptor (unknown origin) at 10 uM relative to control; how it was run: as §5
Beta-2 adrenergic receptor (Homo sapiens), sequence (P07550 whole entry, looked up): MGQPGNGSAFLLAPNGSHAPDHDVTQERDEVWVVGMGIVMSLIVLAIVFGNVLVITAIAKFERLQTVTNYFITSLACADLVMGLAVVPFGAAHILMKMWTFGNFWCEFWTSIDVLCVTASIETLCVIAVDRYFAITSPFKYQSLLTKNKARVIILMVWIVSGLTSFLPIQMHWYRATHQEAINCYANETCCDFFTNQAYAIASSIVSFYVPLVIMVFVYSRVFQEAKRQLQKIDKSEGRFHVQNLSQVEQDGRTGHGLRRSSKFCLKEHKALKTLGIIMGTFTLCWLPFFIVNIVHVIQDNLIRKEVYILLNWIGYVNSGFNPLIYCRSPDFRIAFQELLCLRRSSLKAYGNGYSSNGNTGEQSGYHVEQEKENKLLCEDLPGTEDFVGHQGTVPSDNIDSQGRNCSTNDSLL

[25] = biological target: Sodium-dependent noradrenaline transporter (Homo sapiens) (UniProt P23975); test: Inhibition of Norepinephrine transporter (unknown origin) at 10 uM relative to control; how it was run: as §4
Sodium-dependent noradrenaline transporter (Homo sapiens), sequence (P23975 whole entry): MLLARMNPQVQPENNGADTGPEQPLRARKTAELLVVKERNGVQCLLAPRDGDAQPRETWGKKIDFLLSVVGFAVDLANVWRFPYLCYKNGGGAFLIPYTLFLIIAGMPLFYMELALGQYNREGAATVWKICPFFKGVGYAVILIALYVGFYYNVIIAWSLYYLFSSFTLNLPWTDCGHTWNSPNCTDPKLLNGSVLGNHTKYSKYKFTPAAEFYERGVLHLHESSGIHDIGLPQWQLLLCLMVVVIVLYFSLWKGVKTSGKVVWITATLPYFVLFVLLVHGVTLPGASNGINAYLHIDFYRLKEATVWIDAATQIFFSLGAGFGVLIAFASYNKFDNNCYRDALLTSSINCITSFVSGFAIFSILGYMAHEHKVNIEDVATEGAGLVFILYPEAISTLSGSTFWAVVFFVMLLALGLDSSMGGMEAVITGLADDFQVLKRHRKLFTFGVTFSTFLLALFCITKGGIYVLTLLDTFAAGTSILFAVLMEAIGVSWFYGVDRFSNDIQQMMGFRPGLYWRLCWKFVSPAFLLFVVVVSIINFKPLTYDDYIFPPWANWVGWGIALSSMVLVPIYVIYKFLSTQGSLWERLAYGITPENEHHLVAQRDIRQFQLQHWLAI

[26] = biological target: Protein kinase C (PKC) (Homo sapiens) (UniProt O94806+P41743+P17252+P05129+Q05655+P05771+Q05513+Q02156+P24723+Q15139+Q04759); test: Inhibition of Protein kinase C (unknown origin) at 10 uM relative to control; format: protein assay; how it was run: as §3
Homo sapiens [27] = organism: Homo sapiens; test: Inhibition of strychnine-Glycine receptor (unknown origin) at 10 uM relative to control; how it was run: as §1

Q: Cc1cc(-n2nc(Cc3cc(F)cc(C(F)(F)F)c3)nc2C)ccc1C(N)=O [TP-024] was tested. Which inhibition [1] did it give?
A: The inhibition was 14%.

Q: And the Activity (Mus musculus [2])?
A: Its Activity is “inactive”.

Q: What about the EC50 [3] of the same compound?
A: The EC50 was 0.141 µM.

Q: And the inhibition [4]?
A: The inhibition was 28%.

Q: What about the inhibition [5] of the same compound?
A: The inhibition was 0%.

Q: And the inhibition (Homo sapiens [6])?
A: The inhibition was -1%.

Q: And the Activity (Mus musculus [7])?
A: The Activity was “Active”.

Q: And the inhibition (Homo sapiens [8])?
A: Its inhibition is 6%.

Q: What about the inhibition [9] of the same compound?
A: Its inhibition is 7%.

Q: What about the inhibition [10] of the same compound?
A: Its inhibition is 5%.

Q: And the inhibition [11]?
A: The inhibition was -4%.

Q: What about the inhibition [12] of the same compound?
A: The inhibition was 5%.

Q: And the Activity (Mus musculus [13])?
A: The Activity was “inactive”.

Q: What about the inhibition [14] of the same compound?
A: Its inhibition is 0%.

Q: What about the inhibition at 10 µM [15] of the same compound?
A: Its inhibition at 10 µM is 26%.

Q: And the inhibition [16]?
A: The inhibition was 4%.

Q: What about the Activity (Mus musculus [17]) of the same compound?
A: The Activity was “Active”.

Q: And the Activity [18]?
A: The Activity was “inactive”.

Q: What about the inhibition (Homo sapiens [19]) of the same compound?
A: The inhibition was 1%.

Q: And the inhibition [20]?
A: The inhibition was -4%.

Q: What about the Activity (Rattus norvegicus) of the same compound?
A: The Activity was “Active”.

Q: What about the inhibition [21] of the same compound?
A: Its inhibition is 2%.

Q: What about the Activity (Mus musculus [22]) of the same compound?
A: Its Activity is “Active”.

Q: What about the Activity [23] of the same compound?
A: Its Activity is “Active”.

Q: What about the inhibition [24] of the same compound?
A: The inhibition was -5%.

Q: What about the inhibition [25] of the same compound?
A: The inhibition was 10%.

Q: And the inhibition [26]?
A: Its inhibition is -5%.

Q: What about the inhibition (Homo sapiens [27]) of the same compound?
A: Its inhibition is -4%.
